Most compounds without a hit are left out; they make up all but 2% or so of the library.
Scp-1 inhibitor = inhibitors of human Scp-1 phosphatase; Q9GZU7; Recombinant Scp1, phosphopeptide, malachite green phosphate absorbance; inhibition, % at 20 µM; 340,000 compounds, 0.88% hits; AID 493091;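 active = inhibition above about 50% at 20 µM, limit read from the data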
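Test system: SCP-1 phosphatase catalytic domain, residues 76-261 | Compound dosing: One concentration, 20 µM, with 1.0% DMSO | Schedule: 45 min room-temperature reaction, 5 min colour, 30 min stabiliser | Detection: Absorbance at 630 nm | Read-out basis: % inhibition of SCP-1 phosphate liberation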
STEP block = blocks human striatal-enriched tyrosine phosphatase; 360,000 compounds, 0.25% hits; P54829; recombinant STEP, OMFP fluorogenic substrate, fluorescence; inhibition, % at 20 µM; AID 588621;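 active = inhibition at 20 µM, scaled per plate between control wells, above about 37%, limit read from the data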
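medium = Bis-Tris buffer pH 6.0, 2.5 mM DTT, 0.005% Tween 20 | test system = STEP (striatal-enriched tyrosine phosphatase) enzyme, cell-free | measure = normalized % inhibition | compound dosing = 20 µM, 1% DMSO | also added = 25 µM OMFP | schedule = reaction 20 min, ambient temperature | measured by = fluorescence read at 480 nm ex / 540 nm em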
DNMT1 block = blocks human DNA methyltransferase DNMT1. DNMT1 molecular beacon, Hinp1I cleavage, fluorescence. P26358. 360,000 compounds, 0.83% hits. inhibition (reported as % activation of signal), % at 10 µM; in the data active = inhibition above about 50%
LMPTP inh = LMPTP (human) inhibition. recombinant LMPTP-A, OMFP fluorogenic substrate, fluorescence intensity. inhibition, % at 20 µM. 360,000 compounds, 0.22% hits. AID 651560;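 active = compounds that cut the enzyme signal by at least half of the control window in the single-dose screen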
Target sequence (P24666 whole entry, looked up): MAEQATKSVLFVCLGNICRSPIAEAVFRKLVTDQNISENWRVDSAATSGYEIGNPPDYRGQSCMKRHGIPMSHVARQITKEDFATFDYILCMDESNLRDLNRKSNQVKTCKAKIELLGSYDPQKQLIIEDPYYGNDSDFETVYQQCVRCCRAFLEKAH
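Test system: LMPTP-A, protein tyrosine phosphatase of low molecular weight; Input: 0.625 nM enzyme; Incubation: 50 min dark incubation at room temperature; Signal: endpoint fluorescence intensity from OMFP dephosphorylation; Read-out basis: % inhibition versus control wells.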
Rpn11 block = inhibitors of human proteasome Rpn11; human 26S proteasome, Ub4-pepOG fluorescence polarization; 20S core pre-blocked with epoxomicin; 360,000 compounds, 0.59% hits; inhibition, % at 20 µM; O00487;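 active = inhibition at 20 µM, scaled to each plate's controls, above about 33%, limit read from the data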
Target sequence (O00487 whole entry, looked up): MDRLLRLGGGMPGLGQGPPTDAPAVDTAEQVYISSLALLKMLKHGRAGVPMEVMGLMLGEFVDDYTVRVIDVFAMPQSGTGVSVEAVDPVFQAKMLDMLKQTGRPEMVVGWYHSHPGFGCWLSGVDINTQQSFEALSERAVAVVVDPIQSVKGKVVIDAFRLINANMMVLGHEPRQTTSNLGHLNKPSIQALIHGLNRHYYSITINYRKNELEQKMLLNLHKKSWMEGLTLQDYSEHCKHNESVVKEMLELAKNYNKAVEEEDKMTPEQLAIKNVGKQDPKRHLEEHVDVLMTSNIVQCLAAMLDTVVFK
Scp1 confirm = confirmation of human Scp-1 phosphatase inhibitors. recombinant SCP-1 catalytic domain, phosphate release, malachite green absorbance. shares compounds with Scp-1 inhibitor. inhibition, % at 20 µM. 2,500 compounds, 61% hits. AID 540281
MG interference = counter-screen for Scp-1 inhibitors: colorimetric interference | shares compounds with Scp-1 inhibitor | 2,500 tested, under 10 active | Colorimetric interference counterscreen, malachite green absorbance 630 nm | apparent inhibition (interference), % at 20 µM | AID 540313;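 note: compounds added after enzyme reaction finished so only phosphate colour detection is probed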
Scp1 DSF = validation of human Scp-1 inhibitors by thermal shift binding; shares compounds with Scp-1 inhibitor; Recombinant SCP1, Sypro Orange thermal shift Tm; thermal shift relative to vanadate control, % at 40 µM; 1,500 compounds, 25% hits; AID 540329;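 active = substances whose mean melting-temperature shift, as a percentage of the reference inhibitor's shift, reaches about 5.3%, limit read from the data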
A number is an active result; n = inactive; x = not tested or not shown.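 Rule for the calls, unless noted: active = inhibition of at least 30% at 20 µM; inactive = the rest.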

SMILES	Scp-1 inhibitor	STEP block	DNMT1 block	LMPTP inh	Rpn11 block	Scp1 confirm	MG interference	Scp1 DSF
CC(C)C[C@@H]1O[C@H](CCc2ccccc2)CC2=C1C(=O)OC(C)(C)O2	x	x	x	n	x	x	x	x
CC1CC(C)CN(C(=O)c2ccc3c(c2)N(Cc2ccccc2)CCS3)C1 (stereo unspecified)	79	n	n	n	n	n	n	x
CCCCN(C(=O)c1cc2c(s1)CCC2)c1c(N)n(CCC)c(=O)[nH]c1=O	60	n	n	n	n	50	n	n
CCOc1c(Br)cc(Br)cc1/C=C1\SC(N)=NC1=O	85	n	n	n	n	n	n	x
Cc1nnc(SCC2=C(C(=O)O)N3C(=O)C(NC(=O)COc4ccccc4)C3SC2)s1 (stereo unspecified)	68	n	n	n	n	53	n	n
COc1ccc(/C=C2/SC(=S)N(Cc3ccccc3)C2=O)cc1O	n	n	n	n	n	x	x	x
CC(C(=O)N1CCCCC1)N1CCN(S(=O)(=O)c2ccc(Cl)cc2)CC1 (stereo unspecified)	97.1	n	n	n	n	78.2	n	n
Cc1cn([C@H]2C[C@H](O)[C@@H](/C=C/C(=O)NCCN3CCOCC3)O2)c(=O)[nH]c1=O	x	n	n	n	n	x	x	x
O=c1c2cc(Cl)ccc2nc(-c2ccccc2)n1O	n	n	n	n	n	x	x	x
CCOc1ccccc1N1Cc2ccccc2C1	n	n	n	n	n	x	x	x
O=C1C(=O)N(CCO)C(c2ccccc2)/C1=C(\O)c1ccccc1 (stereo unspecified)	57.4	n	n	n	n	n	n	x
CCCC(=O)Nc1ccc2nc(SCC(=O)Nc3nccs3)sc2c1	102.1	n	n	n	n	n	n	x
CN(C)CCNC(=O)c1sc2nc(-c3ccccc3)cc(C(F)(F)F)c2c1N	n	n	n	n	n	x	x	x
O=Cc1c[nH]c2ccc(S(=O)(=O)N3CCOCC3)cc12	n	n	n	n	n	x	x	x
CC(C)OC(=O)C1C2C=CC3(CN(Cc4cccs4)C(=O)C13)O2 (stereo unspecified)	68	n	n	n	n	n	n	x
CSc1nnc(C)c(/C=C/Nc2ccc(F)cc2F)n1	55	n	n	n	n	66	n	n
COc1ccc(NC(=S)N(CCCN2CCOCC2)C(C)c2cc3ccccc3o2)cc1 (stereo unspecified)	63.9	n	n	n	n	n	n	x
Cc1ccc(S(=O)(=O)N(CC(=O)N/N=C/c2ccco2)Cc2ccccc2)cc1	n	n	n	n	n	x	x	x
Cc1ccc2[nH]c3ccccc3c(=O)c2c1	n	n	n	n	n	x	x	x
O=C(CSc1ccsc1[N+](=O)[O-])N1CCN(c2ccccc2)CC1	64	n	n	n	n	76	n	n
COc1ccc(NC(=O)N(C)C[C@H]2Oc3ccc(NC(=O)c4ccncc4)cc3C(=O)N([C@H](C)CO)C[C@@H]2C)cc1	84	n	n	n	n	n	n	x
CC[N+]1(C)CC2CCC(C)(C1)C2(C)C (stereo unspecified)	56	n	n	n	n	39	n	n
Cc1nnc(SCC2=C(C(=O)O)N3C(=O)C(NC(=O)Cn4nc(C(F)F)c(Cl)c4C)C3SC2)s1 (stereo unspecified)	n	n	n	n	n	x	x	x
O=C1CC(=O)N(C2CCCCC2)C(=O)N1c1ccccc1S(=O)(=O)Oc1ccccc1	x	n	n	n	x	x	x	x
O=C(CSc1nnc(-c2c[nH]c3ccccc23)n1C1CC1)NC1CCS(=O)(=O)C1 (stereo unspecified)	x	n	n	n	n	x	x	x
COc1cc(-c2noc(C)c2/C=C/c2cccc([N+](=O)[O-])c2)cc(OC)c1OC	n	n	n	n	n	x	x	x
